Measured values: ChEMBL document CHEMBL3588757, “Structure-based design, synthesis and biological testing of piperazine-linked bis-epipodophyllotoxin etoposide analogs” (Bioorg Med Chem, 2015)
pIC50: −log10 of the molar value.

Tests used:
K562 = experiment: Cytotoxicity against human K562 cells assessed as cell growth inhibition after 72 hrs by MTS assay; assay type: functional, cell-based; conditions: K562, 72 h
SF-268 = experiment: Cytotoxicity against human SF268 cells assessed as cell growth at 50 uM by SRB assay; assay type: functional; conditions: read-out: Activity
SK-MEL-28 = experiment: Cytotoxicity against human SK-MEL-28 cells assessed as cell growth at 50 uM by SRB assay; assay type: functional; conditions: read-out: Activity
SK-MEL-5 [1] = experiment: Cytotoxicity against human SK-MEL-5 cells assessed as cell growth at 50 uM by SRB assay; assay type: functional; conditions: read-out: Activity
IGROV-1 = experiment: Cytotoxicity against human IGROV1 cells assessed as cell growth at 50 uM by SRB assay; assay type: functional; conditions: read-out: Activity
CAKI-1 [2] = experiment: Cytotoxicity against human Caki1 cells assessed as cell growth at 50 uM by SRB assay; assay type: functional; conditions: read-out: Activity
UO-31 [3] = experiment: Cytotoxicity against human UO31 cells assessed as cell growth at 50 uM by SRB assay; assay type: functional; conditions: read-out: Activity
BT-549 [4] = experiment: Cytotoxicity against human BT549 cells assessed as cell growth at 50 uM by SRB assay; assay type: functional; conditions: read-out: Activity
NCI-H322M [5] = experiment: Cytotoxicity against human NCI-H322M cells by SRB assay; assay type: functional
In short: (§1)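 NCI-60 panel screen; 5-dose testing giving GI50 per cell line, plus a single 10 µM one-dose test. Method details not given beyond the NCI screen.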

KM12 [6] = experiment: Cytotoxicity against human KM12 cells by SRB assay; assay type: functional; in short: as §1
CAKI-1 [7] = experiment: Cytotoxicity against human Caki1 cells by SRB assay; assay type: functional
SN12C [8] = experiment: Cytotoxicity against human SN12C cells by SRB assay; assay type: functional; in short: as §1
PC-3 = experiment: Cytotoxicity against human PC3 cells by SRB assay; assay type: functional; in short: as §1
BT-549 [9] = experiment: Cytotoxicity against human BT549 cells by SRB assay; assay type: functional
HL-60(TB) [10] = experiment: Cytotoxicity against human HL-60(TB) cells assessed as cell growth at 0.005 uM by SRB assay; assay type: functional; conditions: read-out: Activity
In short: (§2)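 Measured in the NCI-60 human tumour cell line panel using five-dose testing. Growth was recorded at each dose for each cell line, and a GI50 was derived for each line.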

SF-539 = experiment: Cytotoxicity against human SF539 cells assessed as cell growth at 0.005 uM by SRB assay; assay type: functional; conditions: read-out: Activity
SNB-19 = experiment: Cytotoxicity against human SNB19 cells assessed as cell growth at 0.005 uM by SRB assay; assay type: functional; conditions: read-out: Activity
SK-MEL-5 [11] = experiment: Cytotoxicity against human SK-MEL-5 cells assessed as cell growth at 0.005 uM by SRB assay; assay type: functional; conditions: read-out: Activity
786-0 = experiment: Cytotoxicity against human 786-0 cells assessed as cell growth at 0.005 uM by SRB assay; assay type: functional; conditions: read-out: Activity
UO-31 [12] = experiment: Cytotoxicity against human UO31 cells assessed as cell growth at 0.005 uM by SRB assay; assay type: functional; conditions: read-out: Activity
MDA-MB-468 = experiment: Cytotoxicity against human MDA-MB-468 cells assessed as cell growth at 0.005 uM by SRB assay; assay type: functional; conditions: read-out: Activity
NCI-H226 = experiment: Cytotoxicity against human NCI-H226 cells assessed as cell growth at 0.05 uM by SRB assay; assay type: functional; conditions: read-out: Activity
HCT-15 [13] = experiment: Cytotoxicity against human HCT15 cells assessed as cell growth at 0.05 uM by SRB assay; assay type: functional; conditions: read-out: Activity; in short: as §2
LOX IMVI = experiment: Cytotoxicity against human LOXIMVI cells assessed as cell growth at 0.05 uM by SRB assay; assay type: functional; conditions: read-out: Activity
SK-MEL-5 [14] = experiment: Cytotoxicity against human SK-MEL-5 cells assessed as cell growth at 0.05 uM by SRB assay; assay type: functional; conditions: read-out: Activity
SN12C [15] = experiment: Cytotoxicity against human SN12C cells assessed as cell growth at 0.05 uM by SRB assay; assay type: functional; conditions: read-out: Activity
MCF7 = experiment: Cytotoxicity against human MCF7 cells assessed as cell growth at 0.05 uM by SRB assay; assay type: functional; conditions: read-out: Activity
[16] = Cytotoxicity against human Hs578T cells assessed as cell growth at 0.05 uM by SRB assay; assay type: functional; conditions: Hs-578T, read-out: Activity; in short: as §2
NCI-H322M [17] = experiment: Cytotoxicity against human NCI-H322M cells assessed as cell growth at 0.5 uM by SRB assay; assay type: functional; conditions: read-out: Activity
HCC 2998 [18] = experiment: Cytotoxicity against human HCC2998 cells assessed as cell growth at 0.5 uM by SRB assay; assay type: functional; conditions: read-out: Activity; in short: as §2
HCT-15 [19] = experiment: Cytotoxicity against human HCT15 cells assessed as cell growth at 0.5 uM by SRB assay; assay type: functional; conditions: read-out: Activity; in short: as §2
KM12 [20] = experiment: Cytotoxicity against human KM12 cells assessed as cell growth at 0.5 uM by SRB assay; assay type: functional; conditions: read-out: Activity
SF-295 = experiment: Cytotoxicity against human SF295 cells assessed as cell growth at 0.5 uM by SRB assay; assay type: functional; conditions: read-out: Activity
SK-MEL-5 [21] = experiment: Cytotoxicity against human SK-MEL-5 cells assessed as cell growth at 0.5 uM by SRB assay; assay type: functional; conditions: read-out: Activity
[22] = Cytotoxicity against human NCI-ADR-RES cells assessed as cell growth at 0.5 uM by SRB assay; assay type: functional; conditions: read-out: Activity
SN12C [23] = experiment: Cytotoxicity against human SN12C cells assessed as cell growth at 0.5 uM by SRB assay; assay type: functional; conditions: read-out: Activity
CCRF-CEM [24] = experiment: Cytotoxicity against human CCRF-CEM cells assessed as cell growth at 5 uM by SRB assay; assay type: functional; conditions: read-out: Activity
MOLT-4 = experiment: Cytotoxicity against human MOLT4 cells assessed as cell growth at 5 uM by SRB assay; assay type: functional; conditions: read-out: Activity
COLO 205 = experiment: Cytotoxicity against human COLO205 cells assessed as cell growth at 5 uM by SRB assay; assay type: functional; conditions: read-out: Activity
HCC 2998 [25] = experiment: Cytotoxicity against human HCC2998 cells assessed as cell growth at 5 uM by SRB assay; assay type: functional; conditions: read-out: Activity; in short: as §2
A498 = experiment: Cytotoxicity against human A498 cells assessed as cell growth at 5 uM by SRB assay; assay type: functional; conditions: read-out: Activity
DU-145 = experiment: Cytotoxicity against human DU145 cells assessed as cell growth at 5 uM by SRB assay; assay type: functional; conditions: read-out: Activity; in short: as §2
CCRF-CEM [26] = experiment: Cytotoxicity against human CCRF-CEM cells assessed as cell growth at 50 uM by SRB assay; assay type: functional; conditions: read-out: Activity
HL-60(TB) [27] = experiment: Cytotoxicity against human HL-60(TB) cells assessed as cell growth at 50 uM by SRB assay; assay type: functional; conditions: read-out: Activity; in short: as §2
[28] = read-out: LC50 (the source's name)
[29] = read-out: pLC50 (the source's name) (converted)

Structure (SMILES): COc1cc([C@@H]2c3cc4c(cc3[C@@H](NC(=O)CN3CCN(CCCCCCN5CCN(CC(=O)N[C@@H]6c7cc8c(cc7[C@@H](c7cc(OC)c(O)c(OC)c7)[C@H]7C(=O)OC[C@@H]76)OCO8)CC5)CC3)[C@H]3COC(=O)[C@H]23)OCO4)cc(OC)c1O
- pIC50 (K562): 7.39
- growth at 50 µM (SF-268): 10%
- growth at 50 µM (SK-MEL-28): 3%
- growth at 50 µM (SK-MEL-5 [1]): 9%
- growth at 50 µM (IGROV-1): 47%
- growth at 50 µM (CAKI-1 [2]): 57%
- growth at 50 µM (UO-31 [3]): 64%
- growth at 50 µM (BT-549 [4]): -40%
- GI50 (NCI-H322M [5]; read-out: GI50): 30.7 µM
- CC50 (NCI-H322M [5]; [28]): > 50 µM
- TGI (NCI-H322M [5]; read-out: TGI): > 50 µM
- GI50 (NCI-H322M [5]; read-out: pGI50 (converted)): 30.9 µM
- CC50 (NCI-H322M [5]; [29]): > 50.1 µM
- TGI (NCI-H322M [5]; read-out: pTGI (converted)): > 50.1 µM
- GI50 (KM12 [6]; read-out: GI50): 3.79 µM
- CC50 (KM12 [6]; [28]): > 50 µM
- TGI (KM12 [6]; read-out: TGI): > 50 µM
- GI50 (KM12 [6]; read-out: pGI50 (converted)): 3.8 µM
- CC50 (KM12 [6]; [29]): > 50.1 µM
- TGI (KM12 [6]; read-out: pTGI (converted)): > 50.1 µM
- GI50 (CAKI-1 [7]; read-out: GI50): > 50 µM
- CC50 (CAKI-1 [7]; [28]): > 50 µM
- TGI (CAKI-1 [7]; read-out: TGI): > 50 µM
- GI50 (CAKI-1 [7]; read-out: pGI50 (converted)): > 50.1 µM
- CC50 (CAKI-1 [7]; [29]): > 50.1 µM
- TGI (CAKI-1 [7]; read-out: pTGI (converted)): > 50.1 µM
- GI50 (SN12C [8]; read-out: GI50): 1.31 µM
- CC50 (SN12C [8]; [28]): > 50 µM
- TGI (SN12C [8]; read-out: TGI): > 50 µM
- GI50 (SN12C [8]; read-out: pGI50 (converted)): 1.32 µM
- CC50 (SN12C [8]; [29]): > 50.1 µM
- TGI (SN12C [8]; read-out: pTGI (converted)): > 50.1 µM
- GI50 (PC-3; read-out: GI50): 6.87 µM
- CC50 (PC-3; [28]): > 50 µM
- TGI (PC-3; read-out: TGI): > 50 µM
- GI50 (PC-3; read-out: pGI50 (converted)): 6.92 µM
- CC50 (PC-3; [29]): > 50.1 µM
- TGI (PC-3; read-out: pTGI (converted)): > 50.1 µM
- GI50 (BT-549 [9]; read-out: GI50): 0.757 µM
- CC50 (BT-549 [9]; [28]): > 50 µM
- TGI (BT-549 [9]; read-out: TGI): 4.24 µM
- GI50 (BT-549 [9]; read-out: pGI50 (converted)): 0.759 µM
- CC50 (BT-549 [9]; [29]): > 50.1 µM
- TGI (BT-549 [9]; read-out: pTGI (converted)): 4.27 µM
- growth at 0.005 µM (HL-60(TB) [10]): 120%
- growth at 0.005 µM (SF-539): 94%
- growth at 0.005 µM (SNB-19): 97%
- growth at 0.005 µM (SK-MEL-5 [11]): 97%
- growth at 0.005 µM (786-0): 89%
- growth at 0.005 µM (UO-31 [12]): 94%
- growth at 0.005 µM (MDA-MB-468): 91%
- growth at 0.05 µM (NCI-H226): 87%
- growth at 0.05 µM (HCT-15 [13]): 93%
- growth at 0.05 µM (LOX IMVI): 88%
- growth at 0.05 µM (SK-MEL-5 [14]): 93%
- growth at 0.05 µM (SN12C [15]): 97%
- growth at 0.05 µM (MCF7): 77%
- growth at 0.05 µM [16]: 90%
- growth at 0.5 µM (NCI-H322M [17]): 93%
- growth at 0.5 µM (HCC 2998 [18]): 82%
- growth at 0.5 µM (HCT-15 [19]): 90%
- growth at 0.5 µM (KM12 [20]): 81%
- growth at 0.5 µM (SF-295): 94%
- growth at 0.5 µM (SK-MEL-5 [21]): 85%
- growth at 0.5 µM [22]: 106%
- growth at 0.5 µM (SN12C [23]): 78%
- growth at 5 µM (CCRF-CEM [24]): 7%
- growth at 5 µM (MOLT-4): 6%
- growth at 5 µM (COLO 205): 54%
- growth at 5 µM (HCC 2998 [25]): 73%
- growth at 5 µM (A498): 54%
- growth at 5 µM (DU-145): 14%
- growth at 50 µM (CCRF-CEM [26]): 7%
- growth at 50 µM (HL-60(TB) [27]): -1%
